Results on ten compounds are retold here after ChEMBL document CHEMBL1126774, “Synthesis and antiviral activity of novel 5-(1-azido-2-haloethyl) and 5-(1-azido-, amino-, or methoxyethyl) analogs of 2'-deoxyuridine” (J Med Chem, 1993).

Molecules are shown by their SMILES.

In general, EC50 refers to the concentration giving half of the maximal effect. Lower therefore signals a more potent agent. The term IC50 denotes the concentration at which inhibition is half-maximal. A high value points to lower potency.

Tested on in the first test: not listed separately
As to the kind of experiment: Inhibitory concentration of the drug against the cytopathic effect for MS strain of herpes simplex virus-2 (HSV-2) in human HFF cells. It is filed as functional, cell-based.
Details: not given
Summed up: (§1)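 HFF CPE assay: low-passage cells seeded 24 h before in MEM + 10% FBS, switched to MEM + 2% FBS. Drug added in triplicate, serially diluted 1:5, plus HSV-1 or HSV-2 at 1000 PFU/well; 3 days at 37 °C in CO2. Staining with 0.1% crystal violet, read at 620 nm. Value is concentration (µM) reducing CPE by 50%.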
A general note: Damage to the host cells serves as the signal in cytopathic effect assays.
The compound `COC(C)c1cn([C@H]2C[C@H](O)[C@@H](CO)O2)c(=O)[nH]c1=O` (stereo partly specified) registered an EC50 of 1 µM.

As for `CC(N=[N+]=[N-])c1cn([C@H]2C[C@H](O)[C@@H](CO)O2)c(=O)[nH]c1=O` (stereo partly specified), the concentration giving a half-maximal response (EC50) is > 170 µM.

For `[N-]=[N+]=NC(CI)c1cn([C@H]2C[C@H](O)[C@@H](CO)O2)c(=O)[nH]c1=O` (stereo partly specified), it took 13.2 µM to reach a half-maximal effect (EC50).

`O=c1[nH]c(=O)n([C@H]2C[C@H](O)[C@@H](CO)O2)cc1/C=C/I` showed a 50% effective concentration (EC50) of 2.21 µM.

For the compound `[N-]=[N+]=NC(CCl)c1cn([C@H]2C[C@H](O)[C@@H](CO)O2)c(=O)[nH]c1=O` (stereo partly specified), the EC50 amounted to 6.6 µM.

Regarding `CCc1cn([C@H]2C[C@H](O)[C@@H](CO)O2)c(=O)[nH]c1=O` [EDOXUDINE], the concentration for a half-maximal effect (EC50) stood at 1.5 µM.

As for `CC(N)c1cn([C@H]2C[C@H](O)[C@@H](CO)O2)c(=O)[nH]c1=O` (stereo partly specified), the EC50 was > 100 µM.

The compound `[N-]=[N+]=NC(CBr)c1cn([C@H]2C[C@H](O)[C@@H](CO)O2)c(=O)[nH]c1=O` (stereo partly specified) had an EC50 of 2.9 µM.

In turn, `Nc1nc2c(ncn2COCCO)c(=O)[nH]1` [ACYCLOVIR] displayed a concentration for a half-maximal effect (EC50) of 0.09 µM.

For the next test, the system named is Human cytomegalovirus (Human herpesvirus 5). Nature of the test: Inhibitory concentration of the drug against the cytopathic effect for AD169 strain of human cytomegalovirus (HCMV) in human HFF cells.
Details: not given
`COC(C)c1cn([C@H]2C[C@H](O)[C@@H](CO)O2)c(=O)[nH]c1=O` (stereo partly specified): the EC50 was 5.9 µM.

`CC(N=[N+]=[N-])c1cn([C@H]2C[C@H](O)[C@@H](CO)O2)c(=O)[nH]c1=O` (stereo partly specified): the EC50 was > 170 µM.

Turning to `[N-]=[N+]=NC(CI)c1cn([C@H]2C[C@H](O)[C@@H](CO)O2)c(=O)[nH]c1=O` (stereo partly specified), the 50% effective concentration (EC50) is > 118 µM.

`O=c1[nH]c(=O)n([C@H]2C[C@H](O)[C@@H](CO)O2)cc1/C=C/I` gave a concentration giving a half-maximal response (EC50) of 24.8 µM.

`[N-]=[N+]=NC(CCl)c1cn([C@H]2C[C@H](O)[C@@H](CO)O2)c(=O)[nH]c1=O` (stereo partly specified): the EC50 is > 150 µM.

`CCc1cn([C@H]2C[C@H](O)[C@@H](CO)O2)c(=O)[nH]c1=O` [EDOXUDINE]: the midpoint of the response, the EC50, lay at 0.9 µM.

Take `CC(N)c1cn([C@H]2C[C@H](O)[C@@H](CO)O2)c(=O)[nH]c1=O` (stereo partly specified): the EC50 was > 125 µM.

Consider `[N-]=[N+]=NC(CBr)c1cn([C@H]2C[C@H](O)[C@@H](CO)O2)c(=O)[nH]c1=O` (stereo partly specified), for which the EC50 is > 130 µM.

As to `Nc1nc2c(ncn2COC(CO)CO)c(=O)[nH]1` [GANCICLOVIR], the EC50 was 0.5 µM.

For another test, the species on record is Homo sapiens. Nature of the test: Concentration of the drug required to reduce the uptake of neural red stain by uninfected cell monolayers (HFF).
Details: not given
It counts as functional. In short, it runs like this:
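HFF cells plated 24 h before assay at 2.5×10^4 cells/well; drug added in 1:5 serial dilution, incubated 7 days at 37 °C in CO2; 0.01% neutral red in DPBS 1 h, washed, dye extracted with 50% EtOH/1% acetic acid, OD 550 nm; value is concentration (µM) reducing uptake to 50% of untreated uninfected controls.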
Turning to `COC(C)c1cn([C@H]2C[C@H](O)[C@@H](CO)O2)c(=O)[nH]c1=O` (stereo partly specified), the concentration for half-maximal inhibition (IC50) is > 175 µM.

`CC(N=[N+]=[N-])c1cn([C@H]2C[C@H](O)[C@@H](CO)O2)c(=O)[nH]c1=O` (stereo partly specified): the IC50 is > 170 µM.

For `[N-]=[N+]=NC(CI)c1cn([C@H]2C[C@H](O)[C@@H](CO)O2)c(=O)[nH]c1=O` (stereo partly specified), the IC50 was > 118 µM.

Consider `O=c1[nH]c(=O)n([C@H]2C[C@H](O)[C@@H](CO)O2)cc1/C=C/I`, for which the midpoint of inhibition, the IC50, lay at 86 µM.

On to `[N-]=[N+]=NC(CCl)c1cn([C@H]2C[C@H](O)[C@@H](CO)O2)c(=O)[nH]c1=O` (stereo partly specified), for which the half-maximal inhibitory concentration (IC50) is > 150 µM.

As for `CCc1cn([C@H]2C[C@H](O)[C@@H](CO)O2)c(=O)[nH]c1=O` [EDOXUDINE], the IC50 is > 195 µM.

For the compound `CC(N)c1cn([C@H]2C[C@H](O)[C@@H](CO)O2)c(=O)[nH]c1=O` (stereo partly specified), the 50% inhibitory concentration (IC50) is > 125 µM.

Consider `[N-]=[N+]=NC(CBr)c1cn([C@H]2C[C@H](O)[C@@H](CO)O2)c(=O)[nH]c1=O` (stereo partly specified), for which the IC50 was > 130 µM.

On to `Nc1nc2c(ncn2COCCO)c(=O)[nH]1` [ACYCLOVIR], for which the concentration for half-maximal inhibition (IC50) was > 440 µM.

For `Nc1nc2c(ncn2COC(CO)CO)c(=O)[nH]1` [GANCICLOVIR], the concentration for half-maximal inhibition (IC50) was > 390 µM.

The species entered for a further test is Homo sapiens. Nature of the test: Concentration of the drug required to reduce the proliferation of human foreskin fibroblast cells. It is filed as functional.
Details: not given
Summed up: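 HFF cells seeded 24 h before in MEM + 10% FBS; drugs serially diluted 1:5 in MEM + 10% FBS over 100 µg/mL to 0.03 µg/mL, 72 h at 37 °C in CO2; cells trypsinized and counted on a Coulter counter; value is concentration (µM) reducing proliferation to 50% of untreated controls.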
The compound `COC(C)c1cn([C@H]2C[C@H](O)[C@@H](CO)O2)c(=O)[nH]c1=O` (stereo partly specified) had an IC50 of 330 µM.

The compound `CC(N=[N+]=[N-])c1cn([C@H]2C[C@H](O)[C@@H](CO)O2)c(=O)[nH]c1=O` (stereo partly specified) returned an IC50 of 81 µM.

Compound `[N-]=[N+]=NC(CI)c1cn([C@H]2C[C@H](O)[C@@H](CO)O2)c(=O)[nH]c1=O` (stereo partly specified) gave an IC50 of 76 µM.

Compound `O=c1[nH]c(=O)n([C@H]2C[C@H](O)[C@@H](CO)O2)cc1/C=C/I` registered an IC50 of 4.4 µM.

In the case of `[N-]=[N+]=NC(CCl)c1cn([C@H]2C[C@H](O)[C@@H](CO)O2)c(=O)[nH]c1=O` (stereo partly specified), the IC50 was > 300 µM.

Turning to `CCc1cn([C@H]2C[C@H](O)[C@@H](CO)O2)c(=O)[nH]c1=O` [EDOXUDINE], the IC50 is 115 µM.

As for `CC(N)c1cn([C@H]2C[C@H](O)[C@@H](CO)O2)c(=O)[nH]c1=O` (stereo partly specified), the IC50 is > 250 µM.

Compound `[N-]=[N+]=NC(CBr)c1cn([C@H]2C[C@H](O)[C@@H](CO)O2)c(=O)[nH]c1=O` (stereo partly specified) gave an IC50 of 91 µM.

As to `Nc1nc2c(ncn2COCCO)c(=O)[nH]1` [ACYCLOVIR], the IC50 was > 440 µM.

`Nc1nc2c(ncn2COC(CO)CO)c(=O)[nH]1` [GANCICLOVIR] returned an IC50 of 168 µM.

For the next test, the system named is Raji. As to the kind of experiment: Inhibitory concentration of the drug against the antigen production against P3HR-1 strain of epstein barr virus-2 (EBV) in Raji cells. It counts as functional, cell-based. The conditions noted are these: Homo sapiens. Summed up:
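Raji cells infected with EBV P3HR-1; drug added after adsorption (45 min, 37 °C) and washing, then 2 days in complete medium. Cells counted, smears stained with monoclonal antibodies to early antigen components and VCA plus fluorescent detection; positive cells counted. Value is concentration (µM) reducing antigen production to 50% of untreated infected controls.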
`[N-]=[N+]=NC(CI)c1cn([C@H]2C[C@H](O)[C@@H](CO)O2)c(=O)[nH]c1=O` (stereo partly specified): the half-maximal effective concentration (EC50) was found to be 4 µM.

Take `[N-]=[N+]=NC(CCl)c1cn([C@H]2C[C@H](O)[C@@H](CO)O2)c(=O)[nH]c1=O` (stereo partly specified): the concentration giving a half-maximal response (EC50) was found to be 11.1 µM.

`CCc1cn([C@H]2C[C@H](O)[C@@H](CO)O2)c(=O)[nH]c1=O` [EDOXUDINE] registered a half-maximal effective concentration (EC50) of 12.1 µM.

For `CC(N)c1cn([C@H]2C[C@H](O)[C@@H](CO)O2)c(=O)[nH]c1=O` (stereo partly specified), the EC50 came to 44.6 µM.

In the case of `[N-]=[N+]=NC(CBr)c1cn([C@H]2C[C@H](O)[C@@H](CO)O2)c(=O)[nH]c1=O` (stereo partly specified), the EC50 came out at 9.3 µM.

In turn, `Nc1nc2c(ncn2COCCO)c(=O)[nH]1` [ACYCLOVIR] had an EC50 of 2.9 µM.

Tested on in a further test: not listed separately
Nature of the test: Inhibitory concentration of the drug against the cytopathic effect for ellen strain of […] in human HFF cells. It counts as functional, cell-based.
Details: not given
Take `COC(C)c1cn([C@H]2C[C@H](O)[C@@H](CO)O2)c(=O)[nH]c1=O` (stereo partly specified): the half-maximal effective concentration (EC50) is > 87 µM.

On to `CC(N=[N+]=[N-])c1cn([C@H]2C[C@H](O)[C@@H](CO)O2)c(=O)[nH]c1=O` (stereo partly specified), for which the EC50 is > 67 µM.

Compound `[N-]=[N+]=NC(CI)c1cn([C@H]2C[C@H](O)[C@@H](CO)O2)c(=O)[nH]c1=O` (stereo partly specified) gave an EC50 of 12.3 µM.

In turn, `O=c1[nH]c(=O)n([C@H]2C[C@H](O)[C@@H](CO)O2)cc1/C=C/I` had an EC50 of 0.01 µM.

Regarding `[N-]=[N+]=NC(CCl)c1cn([C@H]2C[C@H](O)[C@@H](CO)O2)c(=O)[nH]c1=O` (stereo partly specified), it took 4.5 µM to reach a half-maximal effect (EC50).

For the compound `CCc1cn([C@H]2C[C@H](O)[C@@H](CO)O2)c(=O)[nH]c1=O` [EDOXUDINE], the response was half-maximal at 66.4 µM (EC50).

`CC(N)c1cn([C@H]2C[C@H](O)[C@@H](CO)O2)c(=O)[nH]c1=O` (stereo partly specified): the EC50 was > 250 µM.

In the case of `[N-]=[N+]=NC(CBr)c1cn([C@H]2C[C@H](O)[C@@H](CO)O2)c(=O)[nH]c1=O` (stereo partly specified), the EC50 turned out to be 4 µM.

Tested on in another test: not listed separately
As to the kind of experiment: Inhibitory concentration of the drug against the cytopathic effect for E-377 strain of herpes simplex virus-1 (HSV-1) in human HFF cells. It counts as functional, cell-based.
Details: not given
In short, it runs like this: as §1
Compound `COC(C)c1cn([C@H]2C[C@H](O)[C@@H](CO)O2)c(=O)[nH]c1=O` (stereo partly specified) yielded an EC50 of 1.7 µM.

On to `CC(N=[N+]=[N-])c1cn([C@H]2C[C@H](O)[C@@H](CO)O2)c(=O)[nH]c1=O` (stereo partly specified), for which the concentration for a half-maximal effect (EC50) was > 170 µM.

On to `[N-]=[N+]=NC(CI)c1cn([C@H]2C[C@H](O)[C@@H](CO)O2)c(=O)[nH]c1=O` (stereo partly specified), for which the response was half-maximal at 0.5 µM (EC50).

`O=c1[nH]c(=O)n([C@H]2C[C@H](O)[C@@H](CO)O2)cc1/C=C/I` returned an EC50 of 0.02 µM.

For the compound `[N-]=[N+]=NC(CCl)c1cn([C@H]2C[C@H](O)[C@@H](CO)O2)c(=O)[nH]c1=O` (stereo partly specified), the concentration giving a half-maximal response (EC50) stood at 0.06 µM.

Turning to `CCc1cn([C@H]2C[C@H](O)[C@@H](CO)O2)c(=O)[nH]c1=O` [EDOXUDINE], the EC50 amounted to 0.6 µM.

As for `CC(N)c1cn([C@H]2C[C@H](O)[C@@H](CO)O2)c(=O)[nH]c1=O` (stereo partly specified), the EC50 was > 100 µM.

As for `[N-]=[N+]=NC(CBr)c1cn([C@H]2C[C@H](O)[C@@H](CO)O2)c(=O)[nH]c1=O` (stereo partly specified), the response was half-maximal at 6.4 µM (EC50).

Take `Nc1nc2c(ncn2COCCO)c(=O)[nH]1` [ACYCLOVIR]: the half-maximal effective concentration (EC50) is 0.04 µM.
